In the library only some 9.6% were active in any assay of this set; here they are far more common.
HCT116 bCat-KO: beta-catenin-lacking colon tumor cell growth suppression; HCT116 beta-catenin knockout viability, CellTiter-Glo, 60 h; hits give low values; viability, % at 10 µM; 140,000 compounds, 1.5% hits; AID 818;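 active = viability at or under a set limit, the compound median less 4 SD, cut at about 6% in these data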;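 also: 0% = Hyamine 1622 control at 20 µM and 100% = untreated cell control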
TNAP act hi DEA: TNAP (human) activation, high acceptor; P05186; purified TNAP, CDP-star luminescence, 1 M DEA, 30 min; hits give high values; 0 = EDTA background, 1 = DMSO-only activity; activation factor at 20 µM; 200,000 tested, under 10 active; AID 1136;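 active = activation factor at least 2 at 20 µM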
Target sequence (P05186 whole entry, looked up): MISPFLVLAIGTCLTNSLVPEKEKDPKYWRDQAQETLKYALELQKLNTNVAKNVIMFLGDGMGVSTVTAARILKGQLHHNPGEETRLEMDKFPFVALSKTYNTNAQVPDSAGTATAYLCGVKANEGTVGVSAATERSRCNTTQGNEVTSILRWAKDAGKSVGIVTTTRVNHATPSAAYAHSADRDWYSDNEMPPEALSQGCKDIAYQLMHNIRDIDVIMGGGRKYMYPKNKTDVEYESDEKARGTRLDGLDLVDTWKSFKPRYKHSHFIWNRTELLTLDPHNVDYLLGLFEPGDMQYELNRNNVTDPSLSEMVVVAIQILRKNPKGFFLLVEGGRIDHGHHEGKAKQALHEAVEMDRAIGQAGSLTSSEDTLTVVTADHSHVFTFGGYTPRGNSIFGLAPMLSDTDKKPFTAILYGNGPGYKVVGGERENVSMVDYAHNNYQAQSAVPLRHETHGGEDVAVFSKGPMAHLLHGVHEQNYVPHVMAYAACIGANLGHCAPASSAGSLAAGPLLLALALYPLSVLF
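system = human TNAP | amount = enzyme diluted 1/800 final | reagent = 100 µM CDP-star substrate | signal = luminescent substrate turnover signal | dosing = one dose, 20 µM | benchmarks = EDTA negative control, DMSO positive control | measure = activation factor | timing = 30 min reaction, room temperature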
TNAP inh no acc: blocks human TNAP activity with no phosphate acceptor present. inhibition, % at 20 µM. purified TNAP, CDP-star luminescence, 30 min. 200,000 compounds, 0.26% hits. P05186;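 active = tissue-nonspecific alkaline phosphatase inhibition above about 50% at 20 µM in the single-dose screen, limit read from the data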;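 also: 0% = DMSO negative control and 100% = EDTA positive control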
TNAP inh hiacc: blocks human TNAP under high phosphate acceptor concentration | P05186 | purified TNAP, CDP-star luminescence, 1 M DEA | inhibition, % at 20 µM | 200,000 compounds, 0.03% hits | AID 1135;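 active = over 50% inhibition of tissue-nonspecific alkaline phosphatase at 20 µM in the single-dose screen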;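 also: plate controls were DMSO wells for no effect and EDTA-quenched wells as full inhibition for full effect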
Lmaj promast: inhibitors of Leishmania major promastigote growth; Leishmania major promastigotes, resazurin fluorescence viability; inhibition, % at 10 µM; 200,000 compounds, 9% hits; AID 1063; in the data active = inhibition above about 50%;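 also: promastigotes grown with compound for 44 hours at 28 °C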
HCT116 PTEN-null: growth suppressors of cells with PTEN tumor suppressor deletion; HCT116 PTEN-null viability, CellTiter-Glo, 60 h; hits give low values; viability, % at 10 µM; 140,000 compounds, 1.2% hits; AID 827;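 active = viability at or below a set limit, 4 SD under the median of all tested compounds, cut at about 3.7% in these data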;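 also: PTEN knockout HCT116 line with beta catenin targeted HCT116 as companion control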
* hit, by the source's call; · = no result shown.

SMILES	HCT116 bCat-KO	TNAP act hi DEA	TNAP inh no acc	TNAP inh hiacc	Lmaj promast	HCT116 PTEN-null
CN1/C(=C/C(=S)NC(=O)C2(C)CC2(Cl)Cl)C(C)(C)c2ccccc21 (stereo unspecified)	·	0.8	35	22	51*	·
CC(=O)Nc1cccc(Oc2ncnc3scc(-c4ccc(C(C)C)cc4)c23)c1	56	1.1	-8	-5	14	53
COc1cc(C(=O)O/N=C(\N)c2ccncc2)cc(OC)c1OC	98	1	-10	-1	82*	99
O=C(CCSc1ccc(Cl)cc1)Nc1cccnc1	·	1	-4	-4	5	·
CCCOP(=O)(OCCC)C(Nc1cccc(C(F)(F)F)c1)c1ccc(C)cc1 (stereo unspecified)	30	1	-7	-4	5	32
COc1ccc2nc(N/C(N)=N/C(=S)Nc3ccccc3)nc(C)c2c1	·	1	-4	0	37	·
CCOC(=O)C1(CCCc2ccccc2)CCN(C(=O)CCC2=NNC(=O)CC2)CC1	·	1	-6	-3	0	·
Nc1ccc(N(c2ccccc2)c2ccc(N)cc2)cc1	12	1	0	0	100*	7
O=C(CSc1ccccc1)N/N=C/c1ccccc1O	·	1	-17	-2	-4	·
Cc1c(Cl)cccc1NC(=O)CNC(=O)c1ccccc1F	94	1	-18	-1	-8	110
CCC(C)n1c(SCC(=O)Nc2ccccc2C(F)(F)F)nc2ccsc2c1=O (stereo unspecified)	75	1	-9	-4	96*	71
CC(C)NC(=O)CSc1nc(N)c(NC(=O)c2ccco2)c(=O)[nH]1	·	1	-10	-2	-11	·
Nc1ccccc1SCC(=O)Nc1nccs1	·	1.1	-13	-9	-2	·
O=C(NC(=S)Nc1ccc(N2CCOCC2)c(Cl)c1)c1cncc(Br)c1	99	1	16	-1	82*	97
Cc1nn(C)c(C)c1/C=C/C(=O)c1cccs1	67	·	·	·	72*	71
CC(CNC(=O)C(C)(C)C)NC(=O)C(C)(C)C (stereo unspecified)	97	1	-10	-5	41	110
Cc1cc(Cl)ccc1Oc1ncnc2onc(C)c12	·	1.1	-10	-6	4	·
Cc1cccc(NC(=O)CN2C(=O)S/C(=C\C(=O)Nc3ccc(Cl)cc3)C2=O)c1	94	0.9	7	6	54*	96
O=C(NCC(c1cccnc1)N1CCOCC1)c1ccc2c(c1)OCO2 (stereo unspecified)	105	0.9	-1	6	3	100
CN(C)C(=S)N=Nc1[nH]c2ccccc2c1O	·	0.9	-36	10	97*	·
CCc1c(C)[nH]n(-c2nc(-c3ccccc3)cs2)c1=O	·	1	-16	-3	13	·
COC(=O)c1ccc(NC(=O)Nc2ccc(OC)cc2)cc1	·	1	-6	2	40	·
N#Cc1ccsc1NC(=O)CN1CCCCCC1	104	1	-6	-3	59*	108
Cc1cccc(N(C(=O)c2nsc(Cl)c2Cl)C(C(=O)NC2CCCC2)c2ccc(O)cc2)c1 (stereo unspecified)	91	1.1	-23	-6	85*	90
c1ccc(CN2CCN(C(c3ccccc3)c3nnnn3Cc3ccccc3)CC2)cc1 (stereo unspecified)	93	1.1	-4	-6	33	75
SMILES	HCT116 bCat-KO	TNAP act hi DEA	TNAP inh no acc	TNAP inh hiacc	Lmaj promast	HCT116 PTEN-null
COc1ccc(C2CC(=O)c3cnn(-c4nc(C)cc(C)n4)c3C2)cc1 (stereo unspecified)	·	1	-11	3	78*	·
N/C(=N\OC(=O)CCC1CCCC1)c1cccnc1	100	1	-16	-4	-3	96
NC(=O)COc1ccccc1/C=C1/SC(=O)N(CC(=O)N2CCc3ccccc3C2)C1=O	66	1	-4	0	95*	76
Cc1ccnc(NC(=O)c2cccc(NS(=O)(=O)c3ccccc3C)c2)c1	87	1	-9	-2	91*	111
COc1ccc(S(=O)(=O)N2CCC(C(=O)Nc3ccc(F)cc3)CC2)c2cccnc12	·	1	0	-1	14	·
CCOC(=O)c1c(NC(C)=O)sc2c(OCC(O)CN(CC)CC)c(Br)ccc12 (stereo unspecified)	·	1.1	-11	-5	100*	·
CC1(O)N(CCC(=O)Nc2cccc(F)c2)C(=O)OC12CCCCC2 (stereo unspecified)	·	1.1	-16	-6	-1	·
Cc1ccc(S(=O)(=O)Nc2c(C)n(C)n(-c3ccccc3)c2=O)cc1C(=O)OCC(=O)N1CCCC(C)C1 (stereo unspecified)	·	1.1	-10	-5	32	·
O=C(NC12CC3CC(CC(C3)C1)C2)c1ccccc1O	82	1.1	-9	-5	50*	69
Oc1c(N=NC(=S)Nc2ccccc2F)c2ccccc2n1Cc1ccccc1Cl	·	0.8	24	18	84*	·
O=C(c1cc2ccccc2o1)N1CCC(N2CCC(C(=O)N3CCCC3)CC2)CC1	·	1.1	-16	-10	50*	·
CC(C)N=c1scc(-c2ccco2)n1/N=C/c1ccc(O)c(O)c1	77	0.8	74*	21	99*	72
CCC1CCCCN1S(=O)(=O)c1ccccc1[N+](=O)[O-] (stereo unspecified)	·	1	-2	0	17	·
COC(=O)c1ccc(-c2ccc(C(c3c(C)[nH][nH]c3=O)c3c(C)[nH][nH]c3=O)o2)cc1	·	0.9	-21	11	97*	·
Cc1c(N2C(=O)CS/C2=N\N=C\c2ccc(Cl)cc2)c(=O)n(-c2ccccc2)n1C	40	1	-5	0	77*	59
Cc1ccc(C#CC[N+](C)(C)CC#Cc2ccccc2)cc1	·	1	-5	-4	100*	·
CCCCC(O)(CCCC)C(=O)NN(C(=O)OCC)c1ccccc1	76	1	-6	5	-2	78
CCOC(=O)N1CCC(n2c(SCC(=O)NCCc3ccc(S(N)(=O)=O)cc3)nc3ccccc3c2=O)CC1	·	1	0	5	23	·
Cc1cc(N2CCOCC2)nc2ccc(NC(=O)CCC(=O)N3CCCC(C)C3)cc12 (stereo unspecified)	112	1.1	-1	-8	4	102
Cc1ccc(NC(=S)NC2CC3CCCC(C2)N3Cc2ccco2)cc1 (stereo unspecified)	·	1	-9	-1	90*	·
CCCCc1nn2c(N)c(/C=C3\C=Nc4ccccc43)c(=O)nc2s1	101	0.9	66*	10	5	107
COc1ccc(C2=NO[C@@H]3[C@@H]4C[C@@H]([C@H]5C(=O)N(C)C(=O)[C@@H]45)[C@H]23)cc1	95	1.1	-12	-8	-3	90
O=C(O)C1CCCCC1C(=O)NCCc1c[nH]c2ccccc12 (stereo unspecified)	96	1	-13	-3	6	97
COc1cccc(N2CCN(Cc3cccnc3)CC2)c1	88	1.1	-12	-9	41	86

Screening results deposited in PubChem by several laboratories.
